Experimental data: publication PMC2119646 (The Journal of Cell Biology, 1993)

Columns and labels:
angiogenesis in vivo = conditions: Table VII; source Fibronectin, others; ref Eijan et al., 1991; cited from earlier work
[1] = test system: Bovine adrenal capillary endothelial cells; assay: endothelial cell migration in an inverted modified Boyden chamber; assay type: cell-based
In short: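 Bovine capillary endothelial cells at passages 10-15 were starved 24 h in DME/0.1% BSA and adhered 1-2 h at 37°C to a gelatinized filter. The chamber was reinverted, with test material in the top well, and incubated 3-4 h at 37°C. Migrated cells were counted in 10 high-power fields, in quadruplicate, with experiments repeated at least twice. Results were expressed as % of positive-control migration after background subtraction and corrected for >10% detachment.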

[2] = test system: neovascularization in the rat cornea; assay: rat cornea neovascularization assay; assay type: in vivo; conditions: Table I, Hydron pellets with TSP1 protein or fragments at 25-30 nM, without bFGF, vigorous vessel ingrowth from the limbus at 7 d = positive

G R G D
Small Peptides Able to Inhibit Angiogenesis In Vivo (angiogenesis in vivo): Able to Inhibit Angiogenesis In Vivo

SPWD I C*SVTC*GGGVQKRSK [Mal III]
ED50 for inhibition of migration with pure recombinant bFGF as inducer ([1]; retest of peptide with recombinant bFGF instead of conditioned media): 7 µM

TGF beta 1: Recombinant TGFβ1 purchased from R & D Sys. [reference compound]
concentrations that stimulated endothelial cell migration ([1]; TGFβ dose response, Fig. 8): 0.04 to 0.4 pM

TSP: Human thrombospondin-1 purified from platelet releasate, 450-kD trimer
Positive corneas/number implanted, Alone [2]: 0/5
Migration of endothelial cells to upper chamber (%), Control, with bFGF ([1]; Table VI, bFGF 10 ng/ml plus TGFβ 0.2 ng/ml or TSP 2.5 µg/ml, no antiserum): < 1%
ability to block endothelial cell migration stimulated by bFGF ([1]; bFGF 10 ng/ml, Fig. 4 b): complete inhibition

bFGF: Recombinant bFGF, inducer and positive control [reference compound]
Migration of endothelial cells to upper chamber (%), Control ([1]; Table VI, addition alone: TGFβ 1 pg/ml or bFGF 10 ng/ml, no antiserum): 100%
